Reference: ChEMBL document CHEMBL4145451, “1,3,5-triazaspiro[5.5]undeca-2,4-dienes as selective Mycobacterium tuberculosis dihydrofolate reductase inhibitors with potent whole cell activity” (Eur J Med Chem, 2018)

Experiments:
[1] = tested on: Mycobacterium tuberculosis; assay: Antimycobacterial activity against Mycobacterium bovis BCG at 25 uM after 10 days by broth dilution method relative to control; format: functional, variant bovis BCG
[2] = tested on: Mycobacterium tuberculosis; assay: Antimycobacterial activity against Mycobacterium bovis BCG after 10 days by broth dilution method; format: functional; details: variant bovis BCG, 240 h
Outline: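 Broth microdilution. Mid-log cultures (OD600 0.4–0.6) were diluted and added to 2-fold serial compound dilutions in DMSO, giving a final 5 × 10^5 CFU/mL in 7H9-albumin-dextrose-catalase-glycerol-Tween 80. Plates were sealed and incubated at 37 °C for 10 days with shaking at 80 rpm. OD600 was read; MIC50 and MIC90 are the lowest concentrations giving 50% and 90% growth inhibition. Rifampicin and DMSO served as controls. Means of 3 independent experiments.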

[3] = tested on: Mycobacterium tuberculosis; assay: Ratio of MIC90 for Mycobacterium bovis BCG over-expressing DHFR to MIC90 for Mycobacterium bovis BCG; format: functional, variant bovis BCG

| Compound | Activity [1] | MIC50 [2] | MIC90 [2] | Ratio [3] |
| --- | --- | --- | --- | --- |
| Cl.NC1=NC2(CCCCC2)N(c2ccc(OCc3cn(CCCc4ccccc4)nn3)cc2)C(N)=N1 | 67.8% | 20.7 µM | > 100 µM | – |
| Cl.NC1=NC2(CCCCC2)N(Cc2cn(CCCc3ccccc3)nn2)C(N)=N1 | 5.4% | – | – | – |
| Cl.NC1=NC2(CCCCC2)N(c2ccc(OCc3cn(CCCCOc4ccc5ccc(=O)oc5c4)nn3)cc2)C(N)=N1 | 92.1% | 0.01 to 0.02 µM | 0.1 µM | 25 - 30 |
| Cl.NC1=NC2(CCCCC2)N(Cc2cn(CCCOc3ccc4ccc(=O)oc4c3)nn2)C(N)=N1 | 7.8% | – | – | – |
| Cl.NC1=NC2(CCCCC2)N(c2ccc(OCc3cn(CCOc4ccc5ccc(=O)oc5c4)nn3)cc2)C(N)=N1 | 84.8% | 0.2 µM | 1.56 µM | – |
| Cl.NC1=NC2(CCCCC2)N(Cc2cn(CCc3ccccc3)nn2)C(N)=N1 | 4.7% | – | – | – |
| Cl.NC1=NC2(CCCCC2)N(Cc2cn(CC(=O)c3ccccc3)nn2)C(N)=N1 | 3.4% | – | – | – |
| Cl.NC1=NC2(CCCCC2)N(Cc2cn(CCOc3ccc4ccc(=O)oc4c3)nn2)C(N)=N1 | 5.8% | – | – | – |
| Cl.NC1=NC2(CCCCC2)N(c2ccc(OCc3cn(CCc4ccccc4)nn3)cc2)C(N)=N1 | 25.6% | – | – | – |
| Cl.NC1=NC2(CCCCC2)N(c2ccc(OCc3cn(CC(=O)c4ccccc4)nn3)cc2)C(N)=N1 | 12.8% | – | – | – |
| Cl.NC1=NC2(CCCCC2)N(Cc2cn(CCCCCOc3ccc4oc(=O)ccc4c3)nn2)C(N)=N1 | 6.7% | – | – | – |
| Cl.NC1=NC2(CCCCC2)N(c2ccc(OCc3cn(CCCOc4ccc5ccc(=O)oc5c4)nn3)cc2)C(N)=N1 | 88.4% | 0.02 µM | 0.2 µM | 25 - 30 |
| Cl.NC1=NC2(CCCCC2)N(c2ccc(OCc3cn(Cc4ccccc4)nn3)cc2)C(N)=N1 | 61.7% | 19.2 µM | > 100 µM | – |
| Cl.NC1=NC2(CCCCC2)N(Cc2cn(Cc3ccccc3)nn2)C(N)=N1 | 4.5% | – | – | – |
| Nc1ccc(C(=O)O)c(O)c1 [AMINOSALICYLIC ACID] | – | – | – | 16 |
